Active and inactive are the calls of the source. No cut-off for these calls is given here.
How the values were obtained:
microtubule (Bos taurus) [1] = test: Binding affinity to microtubule (Bos taurus) after 30 mins at 30 degC by flutax-2 displacement method
A549 [2] = test: Cell cycle arrest at G2/M phase in human A549 cells at 60 nM after 20 hrs by flow cytometry; format: functional, cell-based
1A9 [3] = test: Resistance ratio of IC50 for human 1A9PTX22 cells to IC50 for human 1A9 cells; format: functional
Outline: (§1)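 Relative resistance is the IC50 in the 1A9 tubulin-mutant line divided by the IC50 in parental 1A9 ovarian carcinoma cells. Each IC50 (nM) is the mean ± SEM of three independent assays.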

A2780 [4] = test: Cell cycle arrest at G2/M phase in human A2780 cells at 60 nM after 20 hrs by flow cytometry; format: functional, cell-based
microtubule (Bos taurus) [5] = test: Binding affinity to microtubule (Bos taurus) after 30 mins at 26 degC by flutax-2 displacement method
HeLa [6] = test: Cytotoxicity against human HeLa cells by MTT assay; format: functional, cell-based
Outline: (§2)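 MTT assay run as a modified version of an earlier method. IC50 in nM is the mean ± SEM of three independent assays. Relative resistance is the IC50 in the resistant line (1A9 tubulin mutants, or βIII-transfected HeLa) divided by the IC50 in the parental line (1A9 or HeLa).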

[7] = Cytotoxicity against human 1A9PTX10 cells by MTT assay; format: functional, cell-based; conditions: 1A9/ptx-10
Outline: as §2

microtubule (Bos taurus) [8] = test: Binding affinity to microtubule (Bos taurus) after 30 mins at 37 degC by flutax-2 displacement method
[9] = Cytotoxicity against human 1A9PTX22 cells by MTT assay; format: functional, cell-based; conditions: 1A9/ptx-22
Outline: as §2

microtubule (Bos taurus) [10] = test: Binding affinity to microtubule (Bos taurus) after 30 mins at 32 degC by flutax-2 displacement method
HeLa [11] = test: Resistance ratio of IC50 for human HeLa cells transfected with wild-type tubulin beta3 to IC50 for human HeLa cells; format: functional
Outline: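 Relative resistance is the IC50 in HeLa cells transfected with wild-type βIII-tubulin divided by the IC50 in parental HeLa cells. Each IC50 (nM) is the mean ± SEM of three independent assays.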

A549 [12] = test: Cell cycle arrest at G2/M phase in human A549 cells at 30 nM after 20 hrs by flow cytometry; format: functional, cell-based
A2780 [13] = test: Cytotoxicity against human A2780 cells by MTT assay; format: functional, cell-based
Tubulin (Bos taurus) = Tubulin (Bos taurus) (UniProt Q6B856+Q862L2+Q862F3); test: Induction of calf brain tubulin polymerization assessed as tubulin concentration required to form microtubules by electron microscopy
Outline: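 Critical tubulin concentration found by centrifugation and quantification of the polymer formed. Polymers adsorbed onto formvar/carbon-coated copper grids, stained with 1% uranyl acetate, and viewed by electron microscopy at 100 kV.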

microtubule (Bos taurus) [14] = test: Binding affinity to microtubule (Bos taurus) after 30 mins at 40 degC by flutax-2 displacement method
[15] = Cell cycle arrest at G2/M phase in human A2780AD cells at 60 nM after 20 hrs by flow cytometry; format: functional, cell-based; conditions: A2780 ADR
A2780 [16] = test: Cell cycle arrest at G2/M phase in human A2780 cells at 30 nM after 20 hrs by flow cytometry; format: functional, cell-based
[17] = Cytotoxicity against human 1A9/A8 cells by MTT assay; format: functional, cell-based
Outline: as §2

1A9 [18] = test: Cytotoxicity against human 1A9 cells by MTT assay; format: functional, cell-based
Outline: as §2

microtubule (Bos taurus) [19] = test: Binding affinity to microtubule (Bos taurus) after 30 mins at 35 degC by flutax-2 displacement method
1A9 [20] = test: Resistance ratio of IC50 for human 1A9PTX10 cells to IC50 for human 1A9 cells; format: functional
Outline: as §1

[21] = Resistance ratio of IC50 for human A2780AD cells to IC50 for human A2780 cells; format: functional, A2780 ADR
HeLa [22] = test: Cytotoxicity against human HeLa cells transfected with wild-type tubulin beta3 by MTT assay; format: functional, cell-based
Outline: as §2

MCF7 = test: Cytotoxicity against human MCF7 cells by MTT assay; format: functional, cell-based
microtubule (Bos taurus) [23] = test: Binding affinity to microtubule (Bos taurus) after 30 mins at 42 degC by flutax-2 displacement method
A549 [24] = test: Effect on microtubule cytoskeleton in human A549 cells assessed as induction of micronuleated cells with short microtubules in cytoplasm at 60 to 120 nM after 24 hrs by immunofluorescence assay; format: cell-based
Outline: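 A549 cells were grown overnight on coverslips, then given DMSO vehicle or ligand (60 or 120 nM) for 24 h. Cells were permeabilized with Triton X-100 and fixed in 3.7% formaldehyde. Microtubules were stained with DM1A α-tubulin antibody and DNA with Hoechst 33342. Preparations were viewed by epifluorescence microscopy.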

1A9 [25] = test: Resistance ratio of IC50 for human 1A9/A8 cells to IC50 for human 1A9 cells; format: functional
[26] = Cytotoxicity against human MCF7/R cells by MTT assay; format: functional, cell-based; conditions: MCF7R
[27] = Cytotoxicity against human A2780AD cells by MTT assay; format: functional, cell-based; conditions: A2780 ADR
[28] = Cell cycle arrest at G2/M phase in human A2780AD cells at 30 nM after 20 hrs by flow cytometry; format: functional, cell-based; conditions: A2780 ADR
microtubule (Bos taurus) [29] = test: Binding affinity to microtubule (Bos taurus) after 30 mins at 27 degC by flutax-2 displacement method
A549 [30] = test: Effect on microtubule cytoskeleton in human A549 cells assessed as induction of MS bundles of microtubules near membrane and nucleus at 50 to 500 nM after 24 hrs by immunofluorescence assay; format: cell-based
Outline: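 A549 cells grown overnight on 12 mm round coverslips, then exposed 24 h to DMSO vehicle or ligand at serial concentrations. Permeabilized with Triton X100, fixed in 3.7% formaldehyde. Microtubules stained with DM1A anti-α-tubulin monoclonal, DNA with Hoechst 33342. Viewed by epifluorescence microscopy and imaged with a cooled CCD camera.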

microtubule (Bos taurus) [31] = test: Binding affinity to paclitaxel site of microtubule (Bos taurus) after 30 mins at 26 degC by epothilone B displacement method
microtubule (Bos taurus) [32] = test: Binding affinity to paclitaxel site of microtubule (Bos taurus) after 30 mins at 35 degC by epothilone B displacement method
microtubule (Bos taurus) [33] = test: Binding affinity to paclitaxel site of microtubule (Bos taurus) after 30 mins at 40 degC by epothilone B displacement method
microtubule (Bos taurus) [34] = test: Binding affinity to paclitaxel site of microtubule (Bos taurus) after 30 mins at 30 degC by epothilone B displacement method

SMILES	Kb (microtubule (Bos taurus) [1]) [×10⁷ /M]	Activity (A549 [2])	Kb (microtubule (Bos taurus) [5]) [×10⁷ /M]	IC50 (HeLa [6]) [nM]	IC50 [7] [nM]	IC50 [9] [nM]	Ratio IC50 (HeLa [11])	IC50 (A2780 [13]) [nM]	Activity (Tubulin (Bos taurus)) [µM]	Kb (microtubule (Bos taurus) [14]) [×10⁷ /M]	IC50 [17] [nM]	IC50 (1A9 [18]) [nM]	Kb (microtubule (Bos taurus) [19]) [×10⁷ /M]	Ratio IC50 (1A9 [20])	Ratio IC50 [21]	IC50 (HeLa [22]) [nM]	Activity (A549 [24])	Ratio IC50 (1A9 [25])	IC50 [26] [nM]	IC50 [27] [nM]	also measured
CC(=O)O[C@H]1C(=O)[C@@]2(C)[C@H]([C@H](OC(=O)c3ccccc3)[C@]3(O)C[C@H](OC(=O)[C@H](O)[C@H](CC(C)C)NC(=O)OC(C)(C)C)C(C)=C1C3(C)C)[C@]1(OC(C)=O)CO[C@@H]1C[C@@H]2O	2.7	Active	3	4.4	1.75	4.95	2.5	3.7	1.6	2.7	11.5	2.4	2.4	0.7	7.9	11.2	Active	4.7	2.8	29.1	Ratio IC50 (1A9 [3]): 2; Activity (A2780 [4]): Active; Kb (microtubule (Bos taurus) [8]): 2.3 ×10⁷ /M; Kb (microtubule (Bos taurus) [10]): 2.7 ×10⁷ /M; Activity (A549 [12]): Active; Activity [15]: Active; Activity (A2780 [16]): Active; IC50 (MCF7): 0.35 nM; Kb (microtubule (Bos taurus) [23]): 2.5 ×10⁷ /M; Activity [28]: Active; Kb (microtubule (Bos taurus) [29]): 2.8 ×10⁷ /M
CC(=O)O[C@@]12CO[C@@H]1C[C@H](O)[C@@]1(C)C(=O)[C@H](OC(=O)C3CC3)C3=C(C)[C@@H](OC(=O)[C@H](O)[C@H](C=C(C)C)NC(=O)OC(C)(C)C)C[C@@](O)([C@@H](OC(=O)c4ccccc4)[C@H]21)C3(C)C	10	Active	12	2.1	10.8	7.9	5.3	5.2	0.9	7	12.2	5	8	2.2	2.1	11.2	Active	2.4	2.1	10.9	Ratio IC50 (1A9 [3]): 1.6; Activity (A2780 [4]): Active; Kb (microtubule (Bos taurus) [8]): 7 ×10⁷ /M; Kb (microtubule (Bos taurus) [10]): 9 ×10⁷ /M; Activity (A549 [12]): Active; Activity [15]: Active; Activity (A2780 [16]): Active; Kb (microtubule (Bos taurus) [23]): 6 ×10⁷ /M; Activity [28]: Active; Kb (microtubule (Bos taurus) [29]): 11 ×10⁷ /M
CC(=O)O[C@H]1C(=O)[C@@]2(C)[C@H]([C@H](OC(=O)c3ccccc3)[C@]3(O)C[C@H](OC(=O)[C@H](O)[C@@H](NC(=O)c4ccccc4)c4ccccc4)C(C)=C1C3(C)C)[C@]1(OC(C)=O)CO[C@@H]1C[C@@H]2O [PACLITAXEL]	–	–	–	0.7	81.4	32.8	–	0.4	4.2	–	4.2	3.9	–	–	–	–	–	–	–	1240	Activity (A549 [30]): Active
C/C=C(\C)C(=O)N[C@@H](c1ccccc1)[C@@H](O)C(=O)O[C@H]1C[C@@]2(O)[C@@H](OC(=O)c3cccc(N=[N+]=[N-])c3)[C@@H]3[C@]4(OC(C)=O)CO[C@@H]4C[C@H](OC(=O)CC)[C@@]3(C)C(=O)[C@H](O)C(=C1C)C2(C)C	85	–	124	3.2	11.6	1.9	3.2	–	2.9	52	2	2.3	87	5	5.2	10.2	Active	0.9	–	14	Ratio IC50 (1A9 [3]): 0.83
CCC(=O)O[C@H]1C(=O)[C@@]2(C)[C@H]([C@H](OC(=O)c3cccc(OC)c3)[C@]3(O)C[C@H](OC(=O)[C@H](O)[C@H](C=C(C)C)NC(=O)OC(C)(C)C)C(C)=C1C3(C)C)[C@]1(OC(C)=O)CO[C@@H]1C[C@@H]2O	–	Active	–	5.7	2.9	4.9	–	3.4	0.6	–	4	3.3	–	–	–	4.8	Active	–	0.33	10.5	Kb (microtubule (Bos taurus) [31]): 731 ×10⁷ /M; Kb (microtubule (Bos taurus) [32]): 478 ×10⁷ /M; Activity (A2780 [4]): Active; Kb (microtubule (Bos taurus) [33]): 318 ×10⁷ /M; Activity (A549 [12]): Active; Kb (microtubule (Bos taurus) [34]): 545 ×10⁷ /M; Activity [15]: Active; Activity (A2780 [16]): Active; Activity [28]: Active
CCC(=O)O[C@H]1C(=O)[C@@]2(C)[C@H]([C@H](OC(=O)c3cccc(N=[N+]=[N-])c3)[C@]3(O)C[C@H](OC(=O)[C@H](O)[C@@H](NC(=O)OC(C)(C)C)c4ccccc4)C(C)=C1C3(C)C)[C@]1(OC(C)=O)CO[C@@H]1C[C@@H]2O	748	–	612	9.2	2.4	12	1.7	7	3.6	355	3.8	3.1	628	0.4	1.3	16	Active	1.2	153	9.1	IC50 (MCF7): 1.9 nM
CC(=O)O[C@@]12CO[C@@H]1C[C@H](O)[C@@]1(C)C(=O)[C@H](O)C3=C(C)[C@@H](OC(=O)[C@H](O)[C@@H](NC(=O)OC(C)(C)C)c4ccccc4)C[C@@](O)([C@@H](OC(=O)c4ccccc4)[C@H]21)C3(C)C [DOCETAXEL]	–	–	–	–	–	–	–	–	2.4	–	–	–	–	–	–	–	–	–	–	290	–

— ChEMBL document CHEMBL3352049, “Taxanes with high potency inducing tubulin assembly overcome tumoural cell resistances” (Bioorg Med Chem, 2014)
